Experimental data reported in ChEMBL document CHEMBL1123659, “2-Phenylindoles. Effect of N-benzylation on estrogen receptor affinity, estrogenic properties, and mammary tumor inhibiting activity” (J Med Chem, 1987).
Values joined by “and” are separate entries in the source; they are usually repeats but may differ in a detail not shown here. Equal entries are not always repeated.

How the values were obtained:
MDA-MB-231 [1] = test: Effect on [3H]thymidine incorporation into estrogen receptor negative MDA-MB 231 human breast carcinoma cells at 5*10e-6 M; format: functional
MCF7 [2] = test: Effect on [3H]thymidine incorporation into estrogen receptor positive MCF-7 human breast carcinoma cells at 10e-7 M (ex 2)
MCF7 [3] = test: Effect on [3H]thymidine incorporation into estrogen receptor positive MCF-7 human breast carcinoma cells at 10e-5 M (ex 1); format: functional
Method in brief: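 MCF-7 cells kept in MEM with 5% charcoal-stripped newborn calf serum for two weeks. About 2×10^4 cells per well plated, then one day later exposed to compound in 0.1% ethanol. Ethanol-only controls. Medium changed on day 4. Three days later cells labelled with 1 µCi [3H]thymidine per well for 2 h. TCA-insoluble radioactivity per dish counted, mean of six dishes ± SD, expressed as % T/C.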

MDA-MB-231 [4] = test: Effect on [3H]thymidine incorporation into estrogen receptor negative MDA-MB 231 human breast carcinoma cells at 1*10e-5 M (ex 1); format: functional
MCF7 [5] = test: Effect on [3H]thymidine incorporation into estrogen receptor positive MCF-7 human breast carcinoma cells at 10e-6 M (ex 2)
MDA-MB-231 [6] = test: Effect on [3H]thymidine incorporation into estrogen receptor negative MDA-MB 231 human breast carcinoma cells at 1*10e-6 M; format: functional
[7] = target: Estrogen receptor (Bos taurus) (UniProt Q9XSB5+P49884); test: Relative binding affinity for the calf uterine estrogen receptor by 17-beta-[3H]-estradiol displacement.; format: protein assay
Method in brief: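 Calf uterine cytosol (105000g supernatant, 3 mg/mL protein final) in Tris-EDTA-NaN3 buffer, pH 7.5. Incubated with 5 nM 17β-[3H]estradiol and 10^-9–10^-5 M competitor for 18 h at 4 °C. Dextran-coated charcoal added for 90 min, then supernatant radioactivity counted. Nonspecific binding taken with 5 µM estradiol. RBA = molar ratio of estradiol to competitor at 50% displacement ×100.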

[8] = target: T1, Estrogen receptor (Mus musculus) (UniProt O08537+P19785); test: Estrogenic activity as Uterus dry weight (mg)/body weight (g) *100 in mice at 625 ug
T1 sequence (O08537 whole entry, looked up): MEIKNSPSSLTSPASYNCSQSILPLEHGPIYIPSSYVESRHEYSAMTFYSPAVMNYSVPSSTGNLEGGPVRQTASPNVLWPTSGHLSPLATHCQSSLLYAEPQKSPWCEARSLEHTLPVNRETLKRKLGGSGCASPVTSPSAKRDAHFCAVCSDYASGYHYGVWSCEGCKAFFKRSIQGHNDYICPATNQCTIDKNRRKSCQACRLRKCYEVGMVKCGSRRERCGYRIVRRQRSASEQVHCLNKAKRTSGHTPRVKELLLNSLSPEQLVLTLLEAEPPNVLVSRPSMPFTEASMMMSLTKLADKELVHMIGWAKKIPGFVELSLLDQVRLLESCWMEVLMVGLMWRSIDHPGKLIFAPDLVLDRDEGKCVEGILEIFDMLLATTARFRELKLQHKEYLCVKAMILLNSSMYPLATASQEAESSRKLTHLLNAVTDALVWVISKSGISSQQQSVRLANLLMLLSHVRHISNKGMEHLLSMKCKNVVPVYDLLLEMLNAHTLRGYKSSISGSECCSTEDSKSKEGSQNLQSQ
T1 sequence (P19785 whole entry, looked up): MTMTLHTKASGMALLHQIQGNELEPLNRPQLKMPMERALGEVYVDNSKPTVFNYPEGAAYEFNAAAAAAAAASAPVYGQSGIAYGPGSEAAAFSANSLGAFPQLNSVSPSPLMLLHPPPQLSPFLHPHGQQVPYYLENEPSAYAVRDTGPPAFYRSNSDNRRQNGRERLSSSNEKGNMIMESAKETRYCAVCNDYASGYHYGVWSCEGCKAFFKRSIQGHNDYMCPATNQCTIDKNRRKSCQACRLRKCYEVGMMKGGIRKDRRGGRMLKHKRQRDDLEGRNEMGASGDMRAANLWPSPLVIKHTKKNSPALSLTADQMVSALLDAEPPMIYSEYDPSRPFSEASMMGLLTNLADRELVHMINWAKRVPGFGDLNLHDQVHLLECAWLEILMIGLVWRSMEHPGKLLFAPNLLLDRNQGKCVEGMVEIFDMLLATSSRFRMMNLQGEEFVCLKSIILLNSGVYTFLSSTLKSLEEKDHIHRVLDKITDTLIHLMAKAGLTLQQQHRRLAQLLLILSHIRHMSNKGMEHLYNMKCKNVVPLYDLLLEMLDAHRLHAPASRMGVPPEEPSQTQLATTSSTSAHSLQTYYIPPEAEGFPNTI

[9] = target: T1, Estrogen receptor (Mus musculus); test: Estrogenic activity as Uterus dry weight (mg)/body weight (g) *100 in mice at 25 ug
[10] = target: T1, Estrogen receptor (Mus musculus); test: Anti-estrogenic activity as Uterus dry weight (mg)/body weight (g) *100 in mice at 1 ug; format: functional, tissue-based
Method in brief: (§1)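 Immature mice, sc injection on three consecutive days of test compound together with a standard 0.4 µg estrone per animal and day. Dose per animal. Control animals got vehicle. Killed 24 h after the last injection. Uteri Bouin-fixed, cleaned, washed in alcoholic LiCl, dried at 100 °C for 24 h and weighed. Read-out is uterine dry weight (mg)/body weight (g) ×100, mean of 10 animals ± SD.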

[11] = target: T1, Estrogen receptor (Mus musculus); test: Anti-estrogenic activity as Uterus dry weight (mg)/body weight (g) *100 in mice at 5 ug; format: functional, tissue-based; method in brief: as §1
[12] = target: T1, Estrogen receptor (Mus musculus); test: (§2) Estrogenic activity as Uterus dry weight (mg)/body weight (g) *100 in mice with 0.4 ug estrone; format: functional, tissue-based
Method in brief: (§3)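 Immature mice given 0.4 µg estrone per animal sc on three consecutive days. Control animals got vehicle. Killed 24 h after the last injection. Uteri fixed in Bouin, dried at 100 °C for 24 h and weighed. Result expressed as uterine dry weight (mg)/body weight (g) ×100, mean of 10 animals ± SD.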

[13] = target: T1, Estrogen receptor (Mus musculus); test: Estrogenic activity as Uterus dry weight (mg)/body weight (g) *100 in mice at 5 ug
[14] = target: T1, Estrogen receptor (Mus musculus); test: as §2; format: functional, tissue-based; method in brief: as §3; remark: listed apart in the source
[15] = target: T1, Estrogen receptor (Mus musculus); test: Percent inhibition of estrone-stimulated uterine growth in mice; format: functional; set-up: concentration or dose not given beside the values; conditions: concentration not given here
Method in brief: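 Mouse antiuterotrophic test. Immature mice injected sc on three consecutive days with 0.4 µg estrone plus increasing doses per animal of test compound. Dry uterine weight/body weight ×100 determined 24 h after the last injection, 10 animals per group. Inhibition (%) = 100 − [(E_S,T − E_V)/(E_S − E_V)] ×100, where E_S is estrone alone and E_V is vehicle. Significance by Mann-Whitney U-test.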

[16] = target: T1, Estrogen receptor (Mus musculus); test: Anti-estrogenic activity as Uterus dry weight (mg)/body weight (g) *100 in mice at 25 ug; format: functional, tissue-based; method in brief: as §1
[17] = target: T1, Estrogen receptor (Mus musculus); test: Anti-estrogenic activity as Uterus dry weight (mg)/body weight (g) *100 in mice at 125 ug; format: functional, tissue-based; method in brief: as §1
[18] = target: T1, Estrogen receptor (Mus musculus); test: as §2; format: functional, tissue-based; method in brief: as §3; remark: listed apart in the source
[19] = target: T1, Estrogen receptor (Mus musculus); test: as §2; format: functional, tissue-based; method in brief: as §3; remark: listed apart in the source
[20] = in the assay text read “Estrogenic activity” for “Anti-estrogenic activity”

## Cc1c(-c2ccc(O)cc2)n(Cc2ccc(C#N)cc2)c2ccc(O)cc12
MDA-MB-231 [1]
  T/C: 10.5 ×10^4 per dish
MCF7 [2]
  T/C: 17.3 ×10^4 per dish
MCF7 [3]
  T/C: 1.3 ×10^4 per dish
MDA-MB-231 [4]
  T/C: 11 ×10^4 per dish
MCF7 [5]
  T/C: 7.8 ×10^4 per dish
MDA-MB-231 [6]
  T/C: 10.5 ×10^4 per dish
[7]
  relative binding affinity (RBA): 14

## COc1ccc(Cn2c(-c3ccc(OC(C)=O)cc3)c(C)c3cc(OC(C)=O)ccc32)cc1
[8]
  Activity: 45
[9]
  Activity: 14.7
[10]
  Activity: 47.1
[11]
  Activity: 47.4
[12]
  Activity: 47.8
[13]
  Activity: 14.3
[14]
  Activity: 52.2
[15]
  inhibition: 23%
[16]
  Activity: 46.8
[17]
  Activity: 40.1
[17]; [20]
  Activity: 30.9

## Cc1c(-c2ccc(O)cc2)n(Cc2ccc(O)cc2)c2ccc(O)cc12
[7]
  relative binding affinity (RBA): 8

## CC(=O)Oc1ccc(-c2c(C)c3cc(OC(C)=O)ccc3n2Cc2ccccc2)cc1
[8]
  Activity: 38.1
[18]
  Activity: 48.2
[9]
  Activity: 22.6
[10]
  Activity: 49.9
[11]
  Activity: 48.7
[13]
  Activity: 13.3
[14]
  Activity: 47.4
[15]
  inhibition: 17% and < 42%
[16]
  Activity: 42.8
[17]
  Activity: 34.7
[17]; [20]
  Activity: 30.7

## Cc1cccc(Cn2c(-c3ccc(O)cc3)c(C)c3cc(O)ccc32)c1
[7]
  relative binding affinity (RBA): 6.6

## Cc1c(-c2ccc(O)cc2)n(-c2ccccc2)c2ccc(O)cc12
[7]
  relative binding affinity (RBA): 9

## Cc1c(-c2ccc(O)cc2)n(CC2CCCCC2)c2ccc(O)cc12
[7]
  relative binding affinity (RBA): 5.2

## CC(=O)Oc1ccc(-c2c(C)c3cc(OC(C)=O)ccc3n2Cc2ccc(C)cc2)cc1
[8]
  Activity: 40
[9]
  Activity: 20.3
[10]
  Activity: 49.2
[11]
  Activity: 46.3
[12]
  Activity: 46.5 and 47.8
[13]
  Activity: 14.4
[15]
  inhibition: 16% and < 35%
[16]
  Activity: 42.5
[17]
  Activity: 36
[17]; [20]
  Activity: 32.9

## CC(=O)Oc1ccc(-c2c(C)c3ccc(OC(C)=O)cc3n2Cc2ccccc2)cc1
[8]
  Activity: 32.6
[19]
  Activity: 48.2
[9]
  Activity: 17.1
[10]
  Activity: 54.2
[11]
  Activity: 50.4
[13]
  Activity: 12.3
[14]
  Activity: 46.5
[15]
  inhibition: 11%
[16]
  Activity: 52.1
[17]
  Activity: 44.6
[17]; [20]
  Activity: 32.4

## Cc1c(-c2cccc(O)c2)n(Cc2ccccc2)c2ccc(O)cc12
[7]
  relative binding affinity (RBA): 3

## Cc1ccc(Cn2c(-c3ccc(O)cc3)c(C)c3cc(O)ccc32)cc1
[7]
  relative binding affinity (RBA): 11

## Cc1c(-c2ccc(O)cc2)n(Cc2ccccc2Cl)c2ccc(O)cc12
[7]
  relative binding affinity (RBA): 8.7

## Cc1c(-c2ccccc2)n(Cc2ccccc2)c2ccc(O)cc12
[7]
  relative binding affinity (RBA): 2.6
